# Bioassay records from PubChem.
# EBI2 antag – EBI2 (human) antagonism | P32249 | EBI2 beta-arrestin recruitment, luminescence, 7a,25-OHC stimulated | inhibition, % at 5 µM | hit rate 0.81% among 360,000 | AID 651636; in the data active means inhibition above about 38%;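 further: enzyme fragment complementation signal reports receptor beta-arrestin coupling in cells; 0% = agonist plus DMSO wells and 100% = wells without agonist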
# Target sequence (P32249 whole entry, looked up, the tested form may be a part): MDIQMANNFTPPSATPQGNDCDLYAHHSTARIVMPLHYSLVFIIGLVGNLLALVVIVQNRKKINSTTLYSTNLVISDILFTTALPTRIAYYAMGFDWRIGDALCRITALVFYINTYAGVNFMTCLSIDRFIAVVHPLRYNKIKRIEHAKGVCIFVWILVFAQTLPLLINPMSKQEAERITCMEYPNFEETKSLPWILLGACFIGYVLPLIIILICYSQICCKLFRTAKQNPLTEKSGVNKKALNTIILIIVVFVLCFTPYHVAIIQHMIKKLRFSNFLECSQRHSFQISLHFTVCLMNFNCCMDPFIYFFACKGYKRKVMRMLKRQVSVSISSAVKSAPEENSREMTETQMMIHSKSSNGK
# MC4R barr agon – activates human MC4R beta-arrestin recruitment; U2OS MC4R beta-arrestin complementation, luminescence; percent of melanotan II response, DMSO zero; activation, % at 8.9 µM; hit rate 0.98% among 360,000; AID 540308; P32245;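 active means activation above a per-plate cutoff, the mean activation of sample wells on that plate plus 3 SD, cut at about 8% in these data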
# MC4R antag cAMP – human MC4R antagonism in cAMP assay. P32245. inhibition, % at 6.5 µM. hit rate 0.48% among 360,000. MC4R-expressing cells, MTII-stimulated cAMP, LANCE TR-FRET;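 active means inhibition above its plate's cutoff, the mean of tested wells on that plate plus 3 SD, cut at about 29% in these data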;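 further: 0% = Melanotan II alone and 100% = Melanotan II plus saturating MCL0020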
#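 System: U2OS cells stably expressing human melanocortin 4 receptor (MC4R). Reagent: Melanotan II challenge after compound preincubation. Doses: 6.5 µM. Times: 30-min compound, 1-h challenge, 1-h detection, room temperature. Measured by: TR-FRET with Eu-cAMP and labeled anti-cAMP, 671 nm. Replicates: singlicate.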
# Granule exo inh – lytic granule exocytosis inhibition | AID 651702 | TALL-104 LAMP-1 surface exposure, flow cytometry; cells stimulated with thapsigargin and PMA | hit rate 0.66% among 360,000 | inhibition, % at 10 µM;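 active means inhibition above about 55%, limit read from the data; inconclusive means no clear call, values can overlap the other calls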
# Myeloid diff MLP – promotes myeloid progenitor differentiation; ER-HoxA9 myeloid progenitors, lysozyme-GFP differentiation, flow cytometry; calls only at 10 µM; hit rate 1% among 360,000;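 active means normalized GFP-positive differentiation at or above the plate's own cutoff, the solvent-only control mean plus 3 SD; inconclusive means no clear call, values can overlap the other calls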;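 further: cells exposed to compound for four days before flow analysis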
# Granule exo CP1 – lytic granule exocytosis inhibition; shares compounds with Granule exo inh; TALL-104 cells, LAMP-1 externalization, flow cytometry; stimulated with PMA plus thapsigargin; inhibition, % at 10 µM; hit rate 11% among 1,500; in the data active means inhibition above about 60%;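 further: 0% = stimulated vehicle wells and 100% = unstimulated wells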
# An asterisk follows results filed as active; i = inactive; ? = inconclusive; . = no result shown; + = active, no number. A selection: hits, their analogues and other compounds. The true share with any hit is near 3.7%.
SMILES,EBI2 antag,MC4R barr agon,MC4R antag cAMP,Granule exo inh,Myeloid diff MLP,Granule exo CP1
COc1ccc(OC)c(-c2csc(NC(=O)c3ccc(F)cc3)n2)c1,18,-1,-17,80*,i,-4
CC(=O)n1c(-c2ccccc2)c(CO)c2ccccc21,-11,-1,-11,-3,i,.
c1ccc(-c2ccccc2-c2nc(-c3cccnc3)no2)cc1,23,0,-2,93*,i,18
Cc1ccc(C)c(CN2CCC(CNC(=O)Nc3ccc(F)c(Cl)c3)CC2)c1,15,5,3,58*,i,0
COc1ccccc1-n1c(SCC(=O)NCc2ccc3c(c2)OCO3)nc2cc([N+](=O)[O-])ccc21,25,-1,9,95*,i,0
CCCCC[C@@H](C)N1C[C@@H](COCc2ccccc2)Oc2cc(N3CC[C@H](N(C)C)C3)ccc2S1(=O)=O,10,.,.,56*,i,69*
C=CCN1C(=O)CSc2ccc(C(=O)NCc3cccs3)cc21,4,-3,11,3,i,.
COc1cc(Cl)c(CN2CCCC(CO)(Cc3ccccc3F)C2)cc1OC (stereo not given),8,3,1,66*,i,-13
O=S(=O)(CC(CN1CCCCC1)N1CCCCC1)c1ccc2ccccc2c1 (stereo not given),7,0,21,68*,?,7
c1ccc(OCCOCCN2CCN(C(c3ccccc3)c3ccccc3)CC2)cc1,14,1,1,59*,i,8
CC(=O)N1c2ccccc2S(=O)(=O)c2c1ccc1ccccc21,4,-2,-1,79*,i,-13
COc1ccccc1CNc1nc(NCCOc2ccccc2)c2sccc2n1,3,-3,-1,56*,i,45
O=C(NCc1ccc(F)cc1)c1cc(C2CCCCN2C(=O)CCCc2ccccc2)on1 (stereo not given),16,-1,9,2,i,.
O=C(c1ccc(Cl)cc1)C1CCN(C(=O)c2ccccc2)CC1,21,-1,-1,-5,i,.
O=C(NCc1ccc(F)cc1)c1cc(C2CCCN(C(=O)CCCc3ccccc3)C2)on1 (stereo not given),18,1,2,-3,i,.
Cc1cc(C(=O)CSc2nc3ccccc3[nH]2)c(C)n1CC1CCCO1 (stereo not given),-97,7,19,90*,i,77*
O=C(COC(=O)Cc1c[nH]c2ccccc12)NC1CCCCC1,0,-1,16,77*,i,-3
Cc1cccc(CN2CCc3c([nH]c4ccccc34)C2CC(C)C)n1 (stereo not given),8,0,2,63*,i,-3
COc1ccc2c(c1)CCO[C@]21O[C@H](CCO)C[C@H](O)[C@H]1O,-14,1,1,-6,i,.
CCc1ccc(NC(=O)NCC2CCN(Cc3cccc(Cl)c3)CC2)cc1,14,3,-1,61*,i,-4
COc1ccc(CN2C(=O)CSCC2(C)C(=O)Nc2ccc3c(c2)OCCO3)cc1 (stereo not given),-9,.,.,8,i,.
Nc1nc2c(ncn2[C@@H]2O[C@H](CNCc3ccccc3)[C@@H](O)[C@H]2O)c(=O)[nH]1,-5,.,.,5,i,.
Cn1cncc1C#Cc1c(-c2ccc(S(C)(=O)=O)cc2)sc2ccccc12,9,3,28,103*,?,97*
Fc1ccc2[nH]c3c(N4CCN(c5ccccc5)CC4)ncnc3c2c1,-6,4,21,52,i,.
O=C1NC[C@H](CCCCN2C[C@H](Cc3ccc(O)cc3)N(CCC3CCCCC3)C(=O)C2=O)N(CCC2CCCCC2)C1=O,-3,.,.,-11,i,.
Cc1ccc(N2C=Nc3ccc(C)c4nc(C)cc2c34)cc1,-5,-1,-5,-1,i,.
N#Cc1ccccc1S(=O)(=O)N1CCN(S(=O)(=O)c2ccc(Br)c(C(=O)O)c2)CC1,-8,-2,22,59*,i,-14
O=C1C(=O)c2ccc(-c3ccccc3)cc2-c2ccccc21,4,6,-2,74*,.,0
